Experimental data pooled from the literature.
Compare with care: the assays were run in different laboratories.
Target: Tyrosine-protein kinase ITK/TSK (ITK, Homo sapiens, UniProt Q08881)
One construct used (Q08881 1-620): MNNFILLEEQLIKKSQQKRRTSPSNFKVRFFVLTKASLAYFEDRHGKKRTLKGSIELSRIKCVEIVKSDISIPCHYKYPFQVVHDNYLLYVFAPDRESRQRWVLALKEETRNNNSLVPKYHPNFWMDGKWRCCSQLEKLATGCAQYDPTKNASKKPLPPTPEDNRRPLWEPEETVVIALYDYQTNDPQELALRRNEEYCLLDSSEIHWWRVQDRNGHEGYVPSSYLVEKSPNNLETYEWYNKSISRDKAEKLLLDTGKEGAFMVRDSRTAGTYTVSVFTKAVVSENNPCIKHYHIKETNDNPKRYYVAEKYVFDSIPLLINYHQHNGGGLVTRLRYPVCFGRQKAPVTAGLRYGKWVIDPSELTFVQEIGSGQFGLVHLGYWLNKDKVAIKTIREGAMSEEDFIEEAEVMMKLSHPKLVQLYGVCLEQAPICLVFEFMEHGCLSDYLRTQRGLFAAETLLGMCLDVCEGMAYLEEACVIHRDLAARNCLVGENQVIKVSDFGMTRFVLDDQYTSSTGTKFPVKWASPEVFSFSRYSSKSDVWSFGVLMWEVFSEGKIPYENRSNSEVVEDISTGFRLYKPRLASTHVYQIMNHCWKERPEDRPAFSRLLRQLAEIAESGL

Compound	observed	method	concentration	remaining binding [%]
O=C(c1ccc(Nc2nccc(-c3cc4ccccc4s3)n2)cc1)N1CCC(N2CCCC2)CC1	binding	competition with immobilised ligand	1 µM	96
COc1ncc2cc3ccccc3nc2c1C#N	cell-free assay	competition with immobilised ligand	5 µM	97
O=C(NCC1CCOCC1)c1n[nH]cc1NC(=O)c1c(F)cccc1F	binding	competition with immobilised ligand	1 µM	100
Cc1cnc(Nc2ccc(C(=O)N3CCC(N4CCCC4)CC3)cc2)nc1-c1cc2ccccc2s1	binding	competition with immobilised ligand	1 µM	59
CNC(=O)[C@@H]1CC[C@@H](n2c(-c3ccc4cnccc4c3)nc3ccc(C(=O)NCc4cccc(C(N)=O)c4)cc32)C1	binding	competition with immobilised ligand	1 µM	99
c1cncc(-c2cccc(Nc3nccc(NC4CCCCC4)n3)c2)c1	binding	competition with immobilised ligand	10 µM	80
COc1ccc2c(c1)O[C@H](c1ccc(OC)c(OC)c1)C[C@@H]2NC(=O)C1(c2ccc3c(c2)OC(F)(F)O3)CC1	cell-free assay	competition with immobilised ligand	1 µM	100
CN(c1nccc(-c2cnn3ncccc23)n1)C1CC1	binding		1 µM	100
Cc1nccc(COC(=O)N2C[C@@H]3[C@@H](CNC(=O)c4ccc5[nH]nnc5c4)[C@@H]3C2)n1	cell-free assay	competition with immobilised ligand	1 µM	100
COc1cnc(Nc2cccc(S(N)(=O)=O)c2)nc1N1CCN(c2ccccc2)CC1	binding	competition with immobilised ligand	1 µM	95
CN(CCCC(F)(F)F)c1nccc(-c2cnn3ncccc23)n1	binding		1 µM	95
O=C(O)[C@H]1[C@H](Cn2nnc3ccccc3c2=O)CC[C@@H]1C(=O)c1ccc(OCCC2CCOCC2)cc1	cell-free assay	competition with immobilised ligand	1 µM	100
Cc1cnn2ncc(-c3ccnc(N(C)C)n3)c2c1	binding		1 µM	100
Cn1nc(C(=O)NCc2ccc(C(=O)O)cc2)cc1-c1ccc2[nH]ccc2c1	cell-free assay	competition with immobilised ligand	0.1 µM	85
N[C@@H]1CCN(c2nccc(-c3cnn4ncccc34)n2)C1	binding		1 µM	93
O=C(NCCCN1CCOCC1)c1ccc(Nc2nccc(-c3cc4ccccc4s3)n2)cc1	binding	competition with immobilised ligand	1 µM	100
C[C@H](c1ccnc(Nc2nc3ccc(-c4cc(N(C)C)ncn4)cc3[nH]2)c1)N1CCN(C(=O)CC(F)(F)F)CC1	cell-free assay	competition with immobilised ligand	0.1 µM	100
CN(C)c1nccc(-c2cnc3ncccn23)n1	binding		1 µM	88
Cc1c(NC(=O)c2cc(C(N)=O)nc3cc(F)ccc23)c(C(F)(F)F)nn1Cc1ccc(C#N)cc1	cell-free assay	competition with immobilised ligand	1 µM	78
C[C@@H]1CCN(c2nccc(-c3cnn4ncccc34)n2)C1	binding		1 µM	91
